Results collected from several papers.
Compare with care: the assays were run in different laboratories. ≈ marks a conversion by molar mass, not a printed value.

| Structure (SMILES) | tested on | test | test system | conditions | endpoint | value |
| --- | --- | --- | --- | --- | --- | --- |
| CCC(=CCc1c(O)cc2c(c1O)C(=O)C[C@@H](c1ccccc1O)O2)CC | HeLa | cell growth or viability, MTT | – | 3.75 µM, 48 h | inhibition | -0.655% |
| CN[C@H](CC(C)C)C(=O)N[C@H]1C(=O)N[C@@H](CC(N)=O)C(=O)N[C@H]2C(=O)N[C@H]3C(=O)N[C@H](C(=O)N[C@H](C(=O)O)c4cc(O)cc(O)c4-c4cc3ccc4O)[C@H](O)c3ccc(c(Cl)c3)Oc3cc2cc(c3O[C@@H]2O[C@H](CO)[C@@H](O)[C@H](O)[C@H]2O[C@H]2C[C@](C)(N)[C@H](O)[C@H](C)O2)Oc2ccc(cc2Cl)[C@H]1O | Enterococcus faecalis | microbial growth, agar dilution | ATCC29212 | – | MIC | 2 µg/mL (≈ 1.38 µM) |
| CCOc1ccc(C(=O)CC(SCc2ccc(Cl)cc2)C(=O)OC)cc1 (stereo not shown) | SK-MEL-2 | cell growth or viability, MTT | – | 48 h | EC50 | 23 µM |
| CNC(=S)NN=Cc1ccc(O)c(OC)c1 | Leishmania major | parasite growth, MTT | – | 72 h, promastigote | IC50 | 38.3 µM |
| CCC(=CCc1c(O)cc2c(c1O)C(=O)CC(c1ccc(O)cc1)O2)CC (stereo in doubt) | HeLa | cell growth or viability, MTT | – | 1.563 µM, 48 h | inhibition | 2.57% |
| CC(=O)NC[C@H]1CN(c2ccc(N3CCOCC3)c(F)c2)C(=O)O1 | Enterococcus faecalis | microbial growth, broth dilution | – | clinical isolate | MIC50 | 0.5 µg/mL (≈ 1.48 µM) |
| CN1CCN(c2ncc(-c3ccc4nncc(Nc5ncccn5)c4c3)cn2)CC1 | Leishmania major | parasite growth | – | intracellular, amastigote | EC50 | > 25 µM |
| CNC(=S)NN=Cc1ccc(F)cc1 | Leishmania major | parasite growth, MTT | – | 72 h, promastigote | IC50 | 346 µM |
| C=C[C@]1(C)C[C@@H](OC(=O)CS[C@@H]2C[C@H]3CC[C@@H](C2)N3C)[C@]2(C)[C@H](C)CC[C@]3(CCC(=O)[C@H]32)[C@@H](C)[C@@H]1O | Enterococcus faecalis | microbial growth | – | clinical isolate | MIC50 | > 128 µg/mL |
| COc1ccc(Nc2cnnc3cc(-c4ccc(N5CCN(C)CC5)cc4)ccc23)nc1 | Leishmania major | parasite growth | – | intracellular, amastigote | EC50 | 6 µM |
